MrgX1 ag: human MrgX1 receptor agonism, primary screen | MrgX1-HEK293 cells, Fluo-4 calcium fluorescence, agonist mode; stronger effect = higher value | B-score at 10 µM | actives 0.44% (n = 310,000) | Q96LB2;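 active = calcium response B-score plate-corrected fluorescence ratio at least 3 library SD, with starting fluorescence B-score inside 5 SD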
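Assay system: stable human MrgX1 HEK293 cell line. Quantity: 15,000 cells per well. Schedule: cells plated overnight, dye loaded 0.5 h 37 °C, 0.5 h room temperature. Detection: Fluo-4 NW calcium-flux fluorescence, kinetic read. Read-out basis: peak-minus-minimum fluorescence over baseline, converted to B scores. Control set: positive and negative control wells on each plate.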
MrgX1 antag: blocks BAM8-22 activation of human MrgX1 receptor. actives 1.3% (n = 310,000). MRGX1-HEK293 calcium flux, Fluo-4, BAM8-22 antagonism; stronger effect = lower value. B-score at 10 µM. AID 588676. Q96LB2;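 active = calcium-response B-score plate-corrected more than 3 library SD below zero, starting fluorescence within 5 deviations, no agonist response on first addition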;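 also: peak minus trough fluorescence over baseline after final BAM8-22 challenge near maximal dose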
RGS4 inh: inhibitors of human RGS4; HEK293 M3R/RGS4 inducible, Fluo-4 calcium flux; stronger effect = higher value; triggered by carbachol at its EC20; B-score at 10 µM; actives 0.45% (n = 310,000); AID 463165;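 active = B-score, a plate-corrected calcium signal, over three deviations above library mean, with baseline fluorescence within five deviations of library mean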;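 also: RGS4 expression induced by doxycycline in cells with stable M3 receptor; B-score is computed from the integrated fluorescence ratio over baseline after carbachol; higher B-score means a larger calcium signal and so more RGS4 inhibition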
Target sequence (P49798 whole entry, looked up): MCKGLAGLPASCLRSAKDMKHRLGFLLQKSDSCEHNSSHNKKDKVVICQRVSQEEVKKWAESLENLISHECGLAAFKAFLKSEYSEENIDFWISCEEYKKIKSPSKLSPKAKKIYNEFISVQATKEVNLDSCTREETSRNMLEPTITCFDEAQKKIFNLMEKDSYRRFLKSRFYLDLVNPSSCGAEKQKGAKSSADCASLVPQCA
RGS4 pot: RGS4 potentiation or activation. actives 0.92% (n = 310,000). HEK293 M3R/inducible RGS4, carbachol calcium flux Fluo4; stronger effect = lower value. B-score at 10 µM;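 active = B-score of the integrated calcium signal more than 4 SD below the library mean, with starting fluorescence not abnormally high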;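 also: negative B-score means reduced calcium response which marks RGS4 activation or potentiation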
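Assay system: Inducible-RGS4 HEK293 cells carrying M3 receptor | Schedule: Compound preincubation 20 min at room temperature before agonist | Signal: Kinetic calcium fluorescence imaging with Fluo4-AM dye, 2 µM | Read-out basis: B score from integrated fluorescence ratio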
MrgX1 allo act: allosterically activates human MrgX1 receptor signaling. MrgX1-HEK293, Fluo-4 calcium flux, FDSS; stronger effect = higher value. B-score at 10 µM. actives 0.63% (n = 310,000);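 active = plate-corrected calcium response at least 3 library SD above typical, normal starting fluorescence, not activating the receptor alone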;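 also: compound read alongside a low EC10 to EC30 dose of BAM8-22 agonist; peak minus trough fluorescence over baseline measured at the second addition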
MrgX1 ag reconf: confirmation of human MrgX1 receptor agonists; AID 602412; actives 78% (n = 600); activation, % at 10 µM; shares compounds with MrgX1 ag; MrgX1-HEK293, Fluo-4 calcium fluorescence, FDSS;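 active = calcium signal rise, corrected for plate position, at least 3 library SD high, with starting brightness within 5 such deviations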
HEK293 Ca flux: counter-screen for MrgX1 antagonists: effect in parental HEK293 cells; shares compounds with MrgX1 antag; Fluo-4 calcium fluorescence, FDSS; fluorescence ratio F(max-min)/F0 at 10 µM; actives 2% (n = 4,000); AID 624111;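 active = duplicate-averaged calcium fluorescence ratio at least three times the standard deviation of buffer wells, a nonspecific response in parental cells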
HEK293 Ca counter: counter-screen for MrgX1 allosteric activators: effect in parental HEK293 cells | actives 0.4% (n = 4,000) | parental HEK293 calcium flux, Fluo-4 fluorescence ratio; stronger effect = higher value | AID 624114 | fluorescence ratio F(max-min)/F0 at 10 µM | shares compounds with MrgX1 antag;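 active = calcium fluorescence ratio, averaged over duplicates, at least 3 SD of the buffer-well ratio, meaning a nonspecific response in receptor-free cells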;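 also: untransfected parental HEK293 lacking MrgX1 used as counterscreen for MrgX1 allosteric activators; fluorescence change taken during the second addition on a kinetic imager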
HEK293 Ca cntr2: activity in parental HEK293 cells lacking MrgX1 receptor. shares compounds with MrgX1 antag. Fluo-4 calcium fluorescence (FDSS); stronger effect = higher value. fluorescence ratio F(max-min)/F0 at 10 µM. actives 8.7% (n = 4,000). AID 624115;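 active = calcium fluorescence ratio at least three times the spread of buffer wells, meaning a non-specific response in parental cells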
The depositor's hits bear a star; i = inactive; . = no result given. An excerpt weighted towards active compounds, which were near 3.5% of everything screened.

SMILES	MrgX1 ag	MrgX1 antag	RGS4 inh	RGS4 pot	MrgX1 allo act	MrgX1 ag reconf	HEK293 Ca flux	HEK293 Ca counter	HEK293 Ca cntr2
N=C(CC1CC(=O)NC(=O)C1)C1=C(O)CCCC1=O	i	i	i	i	i	.	.	.	.
Cc1cccc(CCN2CCN=C2Nc2ccccc2)c1	50*	i	.	.	i	278%*	i	i	67*
O=C1/C(=C/c2ccccc2)Nc2ccccc21	128*	i	i	i	i	i	0.41*	i	224*
CCn1c(C)cc(/C=C2/SC(=S)NC2=O)c1C	i	i	i	i	i	.	.	.	.
CSCCC(NC(=O)c1ccccc1)C(=O)NNC(=O)c1csc(N2CCOCC2)n1 (stereo not drawn)	i	i	i	i	i	.	.	.	.
COc1ccc(C(=O)NNC(=S)NC(=O)c2ccc(OC)cc2)cc1	81*	i	i	i	i	411%*	i	i	97*
Oc1cccc2ccc(N3CCOCC3)nc12	i	i	i	i	i	.	.	.	.
Cc1cccc(C(=O)NNC(=S)NC(=O)c2cccs2)c1	137*	i	i	-7.1*	i	647%*	i	i	122*
Cc1cc(C)cc(N/C(N)=N/c2nc(C)cc(C)n2)c1	33*	i	i	i	i	132%*	i	i	i
Cc1ccc(Sc2ncccc2COC(=O)NC(C)C)cc1	i	i	i	i	i	.	.	.	.
Cc1cc(-c2nn(-c3ccccc3F)cc2CN2CCN(c3ccncc3)CC2)c(C)s1	56*	i	i	i	i	268%*	i	i	i
c1ccc(Sc2nc(N3CCCCC3)nc(N3CCCCC3)n2)nc1	35*	i	i	i	i	211%*	i	i	59*
Cc1ccc(CNC(=O)CCC2CCCN(Cc3c(C)nn(C(C)C)c3C)C2)o1 (stereo not drawn)	i	i	i	i	i	.	.	.	.
Nc1c(C(=O)Nc2cccc(F)c2)nnn1-c1ccc2c(c1)OCCO2	i	i	i	i	i	.	.	.	.
CC(C)CCNc1nc(-c2ccco2)c2c(c1C#N)CCCC2	27*	i	i	i	i	i	i	i	i
N=C1/C(=C\c2ccc(SCc3ccco3)o2)C(=O)N=C2SC=NN12	90*	i	i	i	i	267%*	i	i	47*
Cc1nn(-c2ccccc2)c2nc(C(F)(F)F)[nH]c(=O)c12	i	i	i	i	i	.	.	.	.
CCOC(=O)CSc1nc(-c2ccncc2)ccc1C#N	29*	i	i	i	i	150%*	i	i	i
Cc1[nH]c2ccccc2c1-c1nc(N)sc1C	38*	i	i	i	i	i	i	i	i
CC1CCN(C(=O)c2cc3nc(-c4ccccc4)cc(-c4ccccc4)n3n2)CC1	i	i	i	i	i	.	.	.	.
O=C(CCc1cn2ccccc2n1)NC1CCCc2c1cnn2-c1ccccc1F (stereo not drawn)	i	i	i	i	i	.	.	.	.
CCN(CC)CCCOc1ccc(Cl)c(Cl)c1	107*	i	i	i	i	i	i	i	i
Cc1cc(C)nc(/N=C(\N)Nc2cccc(OCc3ccccc3)c2)n1	153*	i	i	i	i	523%*	i	i	100*
O=[N+]([O-])c1cc([N+](=O)[O-])c(Oc2cncc(Cl)c2)cc1NC1CCCCCCC1	i	i	i	i	i	.	.	.	.

Source: PubChem BioAssay
